Source: ChEMBL document CHEMBL1128719, “The synthesis, structure-activity, and structure-side effect relationships of a series of 8-alkoxy- and 5-amino-8-alkoxyquinolone antibacterial agents” (J Med Chem, 1995)
Values after ≈ are worked out from the molar mass of the structure shown.

Tests used:
[1] = tested on: Cutibacterium acnes; assay: In vitro antibacterial activity was tested for Propion acnes PA5-1; type: functional
In short: (§1)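 Microtitration (microdilution) MIC determination in μg/mL against a panel of Gram-positive, Gram-negative and anaerobic organisms. Values come from duplicate or triplicate experiments and are stated accurate to ±50%.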

[2] = species: Mus musculus; assay: Phototoxic skin reaction in depilated female CD-1 mice.; type: functional
In short: (§2)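 Female CD-1 mice, depilated, given a single oral or subcutaneous dose. UVA (320–400 nm) exposure for 3 h, starting 1 h post-dose. Initial doses were 30, 100 and 300 mg/kg. PTD50 (dose giving phototoxic skin reaction in 50% of mice) derived by probit method. First day of positive reaction and no-effect dose taken from raw data.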

[3] = tested on: Clostridioides difficile; assay: In vitro antibacterial activity was tested for Clostridium diff CD1-1; type: functional
[4] = species: Mus musculus; assay: (§3) Phototoxic skin reaction in depilated female CD-1 mice; type: toxicity, organism-based; settings: in vivo; in short: as §2
[5] = tested on: Peptoniphilus asaccharolyticus; assay: In vitro antibacterial activity was tested for Pepto asac PA 3-1; type: functional; in short: as §1
[6] = tested on: Clostridium perfringens; assay: In vitro antibacterial activity against Clostridium perfringens CP 3-1; type: functional
[7] = tested on: Bacteroides fragilis; assay: In vitro antibacterial activity against Bacteroides fragilis BFA; type: functional; in short: as §1
[8] = tested on: V79; assay: Clonogenic cytotoxicity against Chinese hamster V-79 cells; type: functional, cell-based; settings: Cricetulus griseus
[9] = tested on: Enterobacter cloacae; assay: In vitro antibacterial activity was tested for Enterobacter cloacae HA2646; type: functional
[10] = tested on: Streptococcus pneumoniae; assay: In vitro antibacterial activity was tested for Streptococcus pneumoniae SV-1; type: functional; in short: as §1
[11] = tested on: Escherichia coli; assay: In vitro antibacterial activity was tested for Escherichia coli Vogel; type: functional; in short: as §1
[12] = tested on: Streptococcus pyogenes; assay: In vitro antibacterial activity was tested for Streptococcus pyogenes C203; type: functional; in short: as §1
[13] = tested on: Klebsiella pneumoniae; assay: In vitro antibacterial activity was tested for Klebsiella pneumoniae MGH-2; type: functional; in short: as §1
[14] = tested on: Providencia rettgeri; assay: In vitro antibacterial activity was tested for Providencia rettgeri H1771; type: functional; in short: as §1
[15] = tested on: Escherichia coli; assay: In vitro antibacterial activity was tested for Escherichia coli H560; type: functional; in short: as §1
[16] = tested on: Enterococcus faecalis; assay: In vitro antibacterial activity was tested for Streptococcus faecalis MGH-2; type: functional; in short: as §1
[17] = tested on: Staphylococcus aureus; assay: In vitro antibacterial activity was tested for Staphylococcus aureus UC-76; type: functional; in short: as §1
[18] = tested on: Staphylococcus aureus; assay: In vitro antibacterial activity was tested for Staphylococcus aureus H228; type: functional; in short: as §1
[19] = tested on: Pseudomonas aeruginosa; assay: In vitro antibacterial activity was tested for Pseudomonas aeruginosa UI-18; type: functional; in short: as §1
[20] = species: Mus musculus; assay: as §3; type: functional; in short: as §2

CC1(CN)CCN(c2c(F)c(N)c3c(=O)c(C(=O)O)cn(C4CC4)c3c2F)C1 (centres undefined)
MIC [1]: 0.4 µg/mL (≈ 1.02 µM)
No effect dose [2]: 30 mg
MIC [3]: 1.6 µg/mL (≈ 4.08 µM)
PTD50 [4]: > 30 mg
MIC [5]: 0.2 µg/mL (≈ 0.51 µM)
MIC [6]: 0.025 µg/mL (≈ 0.0637 µM)
MIC [7]: 0.8 µg/mL (≈ 2.04 µM)

CC1(CN)CCN(c2cc3c(cc2F)c(=O)c(C(=O)O)cn3C2CC2)C1 (centres undefined)
MIC [1]: 1.6 µg/mL (≈ 4.45 µM)
No effect dose [2]: 100 mg
MIC [3]: 6.3 µg/mL (≈ 17.5 µM)
PTD50 [4]: > 100 mg
MIC [5]: 1.6 µg/mL (≈ 4.45 µM)
MIC [6]: 0.2 µg/mL (≈ 0.556 µM)
MIC [7]: 6.3 µg/mL (≈ 17.5 µM)

NC1CCCN(c2cc3c(cc2F)c(=O)c(C(=O)O)cn3C2CC2)C1 (centres undefined)
No effect dose [2]: 100 mg
PTD50 [4]: > 100 mg
IC50 [8]: 560 µg/mL (≈ 1620 µM)

COc1c(N2CC[C@H](N)C2)c(F)cc2c(=O)c(C(=O)O)cn(C3CC3)c12
MIC [1]: 0.4 µg/mL (≈ 1.11 µM)
MIC [9]: 0.025 µg/mL (≈ 0.0692 µM)
MIC [10]: 0.025 µg/mL (≈ 0.0692 µM)
MIC [11]: 0.025 µg/mL (≈ 0.0692 µM)
MIC [12]: 0.025 µg/mL (≈ 0.0692 µM)
MIC [13]: 0.05 µg/mL (≈ 0.138 µM)
MIC [14]: 0.1 µg/mL (≈ 0.277 µM)
MIC [3]: 0.2 µg/mL (≈ 0.553 µM)
MIC [5]: 0.8 µg/mL (≈ 2.21 µM)
MIC [15]: 0.025 µg/mL (≈ 0.0692 µM)
MIC [16]: 0.05 µg/mL (≈ 0.138 µM)
MIC [17]: 0.013 µg/mL (≈ 0.036 µM)
MIC [18]: 0.05 µg/mL (≈ 0.138 µM)
MIC [6]: 0.2 µg/mL (≈ 0.553 µM)
MIC [19]: 0.4 µg/mL (≈ 1.11 µM)
MIC [7]: 0.2 µg/mL (≈ 0.553 µM)
IC50 [8]: 32 µg/mL (≈ 88.6 µM)

CCNCC1CCCN(c2c(F)cc3c(=O)c(C(=O)O)cn(C4CC4)c3c2OCC)C1 (centres undefined)
MIC [1]: 3.1 µg/mL (≈ 7.18 µM)
MIC [9]: 1.6 µg/mL (≈ 3.71 µM)
MIC [10]: 0.1 µg/mL (≈ 0.232 µM)
MIC [11]: 0.8 µg/mL (≈ 1.85 µM)
MIC [12]: 0.1 µg/mL (≈ 0.232 µM)
MIC [13]: 3.1 µg/mL (≈ 7.18 µM)
MIC [14]: > 3.1 µg/mL
MIC [3]: 3.1 µg/mL (≈ 7.18 µM)
MIC [5]: 0.4 µg/mL (≈ 0.927 µM)
MIC [15]: 0.8 µg/mL (≈ 1.85 µM)
MIC [16]: 0.2 µg/mL (≈ 0.463 µM)
MIC [17]: 0.05 µg/mL (≈ 0.116 µM)
MIC [18]: 0.2 µg/mL (≈ 0.463 µM)
MIC [6]: 0.4 µg/mL (≈ 0.927 µM)
MIC [19]: > 3.1 µg/mL
MIC [7]: 3.1 µg/mL (≈ 7.18 µM)
IC50 [8]: 460 µg/mL (≈ 1070 µM)

C[C@@H]1CN(c2c(F)cc3c(=O)c(C(=O)O)cn(C4CC4)c3c2F)C[C@H](C)N1
MIC [1]: 0.8 µg/mL (≈ 2.12 µM)
MIC [3]: 3.1 µg/mL (≈ 8.21 µM)
PTD50 [4]: 55 mg
MIC [5]: 1.6 µg/mL (≈ 4.24 µM)
No effect dose [20]: 30 mg
MIC [6]: 0.2 µg/mL (≈ 0.53 µM)
MIC [7]: 1.6 µg/mL (≈ 4.24 µM)

CCOc1c(N2CCC(N)C2)c(F)c(N)c2c(=O)c(C(=O)O)cn(C3CC3)c12 (centres undefined)
MIC [1]: 3.1 µg/mL (≈ 7.94 µM)
MIC [9]: 0.1 µg/mL (≈ 0.256 µM)
MIC [10]: 0.05 µg/mL (≈ 0.128 µM)
MIC [11]: 0.05 µg/mL (≈ 0.128 µM)
MIC [12]: 0.1 µg/mL (≈ 0.256 µM)
MIC [13]: 0.2 µg/mL (≈ 0.512 µM)
MIC [14]: 0.4 µg/mL (≈ 1.02 µM)
No effect dose [2]: 100 mg
MIC [3]: 12.5 µg/mL (≈ 32 µM)
PTD50 [4]: > 100 mg
MIC [5]: 0.8 µg/mL (≈ 2.05 µM)
MIC [15]: 0.05 µg/mL (≈ 0.128 µM)
MIC [16]: 0.1 µg/mL (≈ 0.256 µM)
MIC [17]: 0.013 µg/mL (≈ 0.0333 µM)
MIC [18]: 0.05 µg/mL (≈ 0.128 µM)
MIC [6]: 0.4 µg/mL (≈ 1.02 µM)
MIC [19]: 3.1 µg/mL (≈ 7.94 µM)
MIC [7]: 3.1 µg/mL (≈ 7.94 µM)
IC50 [8]: 220 µg/mL (≈ 564 µM)

COc1c(N2CCCC(CN)C2)c(F)c(N)c2c(=O)c(C(=O)O)cn(C3CC3)c12 (centres undefined)
MIC [1]: 1.6 µg/mL (≈ 3.96 µM)
MIC [9]: 0.2 µg/mL (≈ 0.495 µM)
MIC [10]: 0.025 µg/mL (≈ 0.0618 µM)
MIC [11]: 0.1 µg/mL (≈ 0.247 µM)
MIC [12]: 0.025 µg/mL (≈ 0.0618 µM)
MIC [13]: 0.4 µg/mL (≈ 0.989 µM)
MIC [14]: 0.8 µg/mL (≈ 1.98 µM)
MIC [3]: 1.6 µg/mL (≈ 3.96 µM)
MIC [5]: 0.8 µg/mL (≈ 1.98 µM)
MIC [15]: 0.1 µg/mL (≈ 0.247 µM)
MIC [16]: 0.025 µg/mL (≈ 0.0618 µM)
MIC [17]: 0.006 µg/mL (≈ 0.0148 µM)
MIC [18]: 0.05 µg/mL (≈ 0.124 µM)
MIC [6]: 0.2 µg/mL (≈ 0.495 µM)
MIC [19]: 3.1 µg/mL (≈ 7.66 µM)
MIC [7]: 3.1 µg/mL (≈ 7.66 µM)
IC50 [8]: 140 µg/mL (≈ 346 µM)

CC1(CN)CCN(c2c(F)cc3c(=O)c(C(=O)O)cn(C4CC4)c3c2F)C1 (centres undefined)
MIC [1]: 0.4 µg/mL (≈ 1.06 µM)
No effect dose [2]: <30 mg
MIC [3]: 1.6 µg/mL (≈ 4.24 µM)
PTD50 [4]: < 30 mg
MIC [5]: 0.4 µg/mL (≈ 1.06 µM)
MIC [6]: 0.1 µg/mL (≈ 0.265 µM)
MIC [7]: 0.4 µg/mL (≈ 1.06 µM)
IC50 [8]: 7.7 µg/mL (≈ 20.4 µM)

COc1c(N2CCC(N)C2)c(F)c(N)c2c(=O)c(C(=O)O)cn(C3CC3)c12 (centres undefined)
MIC [1]: 0.8 µg/mL (≈ 2.13 µM)
MIC [9]: 0.05 µg/mL (≈ 0.133 µM)
MIC [10]: 0.05 µg/mL (≈ 0.133 µM)
MIC [11]: 0.025 µg/mL (≈ 0.0664 µM)
MIC [12]: 0.1 µg/mL (≈ 0.266 µM)
MIC [13]: 0.1 µg/mL (≈ 0.266 µM)
MIC [14]: 0.2 µg/mL (≈ 0.531 µM)
No effect dose [2]: 100 mg
MIC [3]: 3.1 µg/mL (≈ 8.24 µM)
PTD50 [4]: > 100 mg
MIC [5]: 0.8 µg/mL (≈ 2.13 µM)
MIC [15]: 0.025 µg/mL (≈ 0.0664 µM)
MIC [16]: 0.05 µg/mL (≈ 0.133 µM)
MIC [17]: 0.006 µg/mL (≈ 0.0159 µM)
MIC [18]: 0.05 µg/mL (≈ 0.133 µM)
MIC [6]: 0.2 µg/mL (≈ 0.531 µM)
MIC [19]: 0.8 µg/mL (≈ 2.13 µM)
MIC [7]: 1.6 µg/mL (≈ 4.25 µM)

O=C(O)c1cn(C2CC2)c2cc(N3CCNCC3)c(F)cc2c1=O [CIPROFLOXACIN]
MIC [1]: 0.8 µg/mL (≈ 2.41 µM)
MIC [10]: 1.6 µg/mL (≈ 4.83 µM)
MIC [12]: 0.8 µg/mL (≈ 2.41 µM)
MIC [13]: 0.1 µg/mL (≈ 0.302 µM)
MIC [14]: 0.1 µg/mL (≈ 0.302 µM)
No effect dose [2]: 100 mg
PTD50 [4]: 172 mg
MIC [5]: 1.6 µg/mL (≈ 4.83 µM)
MIC [15]: 0.025 µg/mL (≈ 0.0754 µM)
MIC [16]: 0.8 µg/mL (≈ 2.41 µM)
MIC [17]: 0.2 µg/mL (≈ 0.604 µM)
MIC [18]: 3.1 µg/mL (≈ 9.36 µM)
MIC [19]: 0.4 µg/mL (≈ 1.21 µM)
MIC [7]: 3.1 µg/mL (≈ 9.36 µM)
